Results taken from ChEMBL document CHEMBL3734668, “Evaluation of small molecule SecA inhibitors against methicillin-resistant Staphylococcus aureus” (Bioorg Med Chem, 2015).
≈ marks a conversion by molar mass, not a printed value. Calls of active or inactive are those of the source. No cut-off for these calls is given here.

Assays:
Staphylococcus aureus [1] = assay: Potency index, ratio of MIC for erythromycin to MIC for test compound against Methicillin resistant Staphylococcus aureus; type: functional
Staphylococcus aureus [2] = assay: Potency index, ratio of MIC for kanamycin to MIC for test compound against Methicillin resistant Staphylococcus aureus; type: functional
[3] = target: T1, Protein translocase subunit SecA 1 (Staphylococcus aureus (strain NCTC 8325), UniProt O06446); assay: Inhibition of Staphylococcus aureus ATCC 35556 SecA1 liposome dependent proOmpA translocation incubated for 1.5 hrs measured by Western blot analysis
T1 sequence (O06446 whole entry): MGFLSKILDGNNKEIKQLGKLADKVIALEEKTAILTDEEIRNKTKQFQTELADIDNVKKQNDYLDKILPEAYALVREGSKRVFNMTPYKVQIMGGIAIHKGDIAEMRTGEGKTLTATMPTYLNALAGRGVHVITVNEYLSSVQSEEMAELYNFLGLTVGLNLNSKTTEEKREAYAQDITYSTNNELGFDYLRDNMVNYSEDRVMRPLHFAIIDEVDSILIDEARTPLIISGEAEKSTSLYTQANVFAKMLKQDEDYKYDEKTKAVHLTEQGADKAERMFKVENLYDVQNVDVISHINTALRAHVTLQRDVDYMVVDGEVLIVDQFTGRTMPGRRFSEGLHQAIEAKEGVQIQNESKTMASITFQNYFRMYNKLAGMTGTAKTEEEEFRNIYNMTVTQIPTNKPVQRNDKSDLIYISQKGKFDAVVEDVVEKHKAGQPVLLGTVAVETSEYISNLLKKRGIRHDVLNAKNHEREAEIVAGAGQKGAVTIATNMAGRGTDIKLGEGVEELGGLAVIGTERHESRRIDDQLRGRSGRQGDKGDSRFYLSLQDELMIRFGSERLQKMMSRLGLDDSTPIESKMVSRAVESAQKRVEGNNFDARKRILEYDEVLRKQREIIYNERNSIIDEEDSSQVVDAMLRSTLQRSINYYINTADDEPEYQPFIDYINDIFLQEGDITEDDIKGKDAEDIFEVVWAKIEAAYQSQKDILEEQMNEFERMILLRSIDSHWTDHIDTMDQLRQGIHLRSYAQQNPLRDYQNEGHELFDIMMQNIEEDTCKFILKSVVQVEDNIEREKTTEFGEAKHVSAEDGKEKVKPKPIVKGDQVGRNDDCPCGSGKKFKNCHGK
Method in brief: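 Per 0.1 ml: 50 mM Tris-HCl pH 7.6, 20 mM NH4Cl, 25 mM KCl, 2 mM Mg(OAc)2, ATP-regenerating system, 1.5 μg SaSecA1, 100 ng SecB, 120 ng proOmpA, 120 μg liposomes, with varying inhibitor; 30 °C, 1.5 hr. Translocated proOmpA scored as proteinase K-protected, quantified by Western blot; n = 3.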

Staphylococcus aureus [4] = assay: Potency index, ratio of MIC for polymyxin B to MIC for test compound against Methicillin resistant Staphylococcus aureus; type: functional
Staphylococcus aureus [5] = assay: Bacteriostatic activity against NorA deficient Staphylococcus aureus K1758; type: functional
Method in brief: (§1)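 Broth microdilution MIC per CLSI guidance in LB, 37 °C, shaking 250 rpm, 24 hr; run in triplicate in three separate experiments. MIC taken as lowest inhibitor concentration with no growth. Compounds from DMSO stocks; untreated controls carry equal DMSO.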

[6] = target: T2, Protein translocase subunit SecA 1 (Staphylococcus aureus (strain NCTC 8325)) (UniProt O06446); assay: Non-competitive inhibition of Staphylococcus aureus ATCC 35556 SecA1 liposomal ATPase activity in Xenopus laevis oocytes incubated for 3 hrs measured by Lineweaver-Burk plot analysis; type: cell-based
T2 sequence (whole entry): T1 sequence (O06446 whole entry)
Method in brief: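 SaSecA1-liposome plus proOmpA co-injected into Xenopus oocytes at varying ATP and inhibitor concentrations, incubated 3 hr at 23 °C, ion current recorded 1 min; n = 9-10. Inhibition mode assessed across ATP levels.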

Staphylococcus aureus [7] = assay: Potency index, ratio of MIC for vancomysin to MIC for test compound against Methicillin resistant Staphylococcus aureus; type: functional
[8] = target: T3, Protein translocase subunit SecA 2 (Staphylococcus aureus (strain NCTC 8325), UniProt Q2FUW6); assay: Inhibition of Staphylococcus aureus ATCC 35556 SecA2 expressed in Escherichia coli BL21-gammaDE3 assessed as reduction in intrinsic ATPase activity incubated for 3 hrs measured by malachite green colorimetric method
T3 sequence (Q2FUW6 whole entry): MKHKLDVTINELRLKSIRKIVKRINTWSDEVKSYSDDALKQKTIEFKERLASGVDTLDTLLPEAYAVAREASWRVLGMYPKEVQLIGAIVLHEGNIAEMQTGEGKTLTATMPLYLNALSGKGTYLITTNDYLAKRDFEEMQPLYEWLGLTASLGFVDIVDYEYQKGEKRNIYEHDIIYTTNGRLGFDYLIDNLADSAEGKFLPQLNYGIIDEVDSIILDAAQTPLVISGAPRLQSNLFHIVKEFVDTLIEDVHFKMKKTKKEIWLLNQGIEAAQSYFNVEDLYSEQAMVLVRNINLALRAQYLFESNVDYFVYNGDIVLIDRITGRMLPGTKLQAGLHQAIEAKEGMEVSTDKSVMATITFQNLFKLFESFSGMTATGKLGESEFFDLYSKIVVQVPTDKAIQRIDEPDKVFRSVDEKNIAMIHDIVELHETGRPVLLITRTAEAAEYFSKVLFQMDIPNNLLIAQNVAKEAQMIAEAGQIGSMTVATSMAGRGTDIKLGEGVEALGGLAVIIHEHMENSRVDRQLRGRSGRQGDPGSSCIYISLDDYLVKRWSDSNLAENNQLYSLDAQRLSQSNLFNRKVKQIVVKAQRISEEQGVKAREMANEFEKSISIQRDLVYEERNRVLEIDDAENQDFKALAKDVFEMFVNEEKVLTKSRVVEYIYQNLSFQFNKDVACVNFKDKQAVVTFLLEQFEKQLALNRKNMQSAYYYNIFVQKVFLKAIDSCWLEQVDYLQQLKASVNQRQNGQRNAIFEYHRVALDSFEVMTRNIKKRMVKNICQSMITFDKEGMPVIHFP

Staphylococcus aureus [9] = assay: Bactericidal activity against Methicillin sensitive Staphylococcus aureus ATCC 6538 assessed as CFU reduction for 1 hr; type: functional, organism-based
Method in brief: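 Log-phase LB cultures (OD600 ≈ 0.5) mixed with a range of inhibitor concentrations, shaken at 1,000 rpm, 37 °C, 1 hr, under normal room light. Cultures serially diluted in LB, plated on LB agar, incubated overnight at 37 °C. CFU counted; bactericidal effect taken as CFU reduction versus untreated control.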

Staphylococcus aureus [10] = assay: Reduction in extracellular protein in Staphylococcus aureus Mu50 supernatant at 10 uM measured within 15 hrs; type: functional, organism-based
Method in brief: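 Mu50 grown in LB at 37 °C; inhibitor added at mid-log phase (OD600 ≈ 2.6). Culture sampled at various times, supernatant separated by centrifugation and passed through 0.45 μm filter. Secreted α-hemolysin, TSST-1 and enterotoxin B detected by Western blot with specific antibodies.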

Staphylococcus aureus [11] = assay: Bacteriostatic activity against Staphylococcus aureus N315 after 24 hrs; type: functional; conditions: N315, 24 h; method in brief: as §1

In the case of `CCCCCCC1c2ccc(O)cc2Oc2cc(O)ccc21`, the Ratio (Staphylococcus aureus [1]) is reported as 250, the Ratio (Staphylococcus aureus [2]) is reported as 250 and the IC50 [3] is reported as 4 µM. For the same molecule, the Ratio (Staphylococcus aureus [4]) was 7, the MIC (Staphylococcus aureus [5]) was 4 µg/mL (≈ 13.4 µM) and the inhibition [6] was “Active”. For the same molecule, the Ratio (Staphylococcus aureus [7]) was 2, the IC50 [8] was 15 µM and the Activity (Staphylococcus aureus [9]) was “Dose-dependent effect”. For the same molecule, the Activity (Staphylococcus aureus [10]) was “Active” and the MIC (Staphylococcus aureus [11]) was 4 µg/mL (≈ 13.4 µM).
